These results are taken from PMC12324215 (bioRxiv, 2025).

Experiment [1] deals with T. brucei brucei 449 (strain: Lister 427, bloodstream form). Nature of the experiment: Trypanosome cell survival assay. It is filed as cell-based. To be noted: Trypanosoma brucei, 24 h, read-out: EC50 (24 h).
For the next experiment, the target named is T1, Tpx WT/inhibitor complex (Trypanosoma brucei brucei, UniProt O77404).
T1 sequence (O77404 with tags, fused parts or gaps): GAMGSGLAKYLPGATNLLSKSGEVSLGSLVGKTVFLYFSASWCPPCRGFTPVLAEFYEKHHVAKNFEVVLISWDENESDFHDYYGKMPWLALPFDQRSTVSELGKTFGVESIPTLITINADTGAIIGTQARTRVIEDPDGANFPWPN
Description: SEC-MALS of Tpx/inhibitor complexes. The experiment is classed as binding, T. brucei. The settings on record: SEC-MALS at 100 μM protein concentration. In outline: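 Covalent complexes were formed as for ITC (TCEP-reduced Tpx, 3-fold excess inhibitor, 30 min, 25 °C) and SEC-purified. 100 µM complex was run on Superdex 75 10/300 in 25 mM NaPi pH 7.5, 150 mM NaCl at 0.5 ml/min, room temperature. Molar mass came from multi-angle light scattering plus refractive index detection, using a Zimm model.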

Usually EC50 stands for the concentration needed to bring the measured effect to its halfway point.

`O=c1[nH]c(CCl)nc2scc(-c3ccccc3)c12` [CPT, 2-(Chloromethyl)-5-phenylthieno[2,3-d]pyrimidin-4(3H)-one]: the EC50 in experiment [1] was 600 ± 300 nM.

Regarding `O=c1[nH]c(CCl)nc2scc(-c3ccc(C(F)(F)F)cc3)c12` [CtFT, 2-(Chloromethyl)-5-(4-(trifluoromethyl)phenyl)thieno[2,3-d]pyrimidin-4(3H)-one], the EC50 in experiment [1] was 2200 ± 600 nM. Besides, at Tpx WT/inhibitor complex, the “oligomeric state of Tpx/inhibitor complex” value is listed as “remained monomeric”.
